Bioassay records as filed in PubChem BioAssay.
Rows were chosen to be rich in hits. Some 0.58% of all compounds tested hit in one or more screens of this group.
OXTR potentiate: potentiators of human oxytocin receptor | P30559 | CHO-OTR cells, Fluo-8 calcium fluorescence, potentiator mode; 0% = oxytocin EC15, 100% = EC100 | activation, % at 3 µM | hit rate 0.061% among 320,000 | AID 2445;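 active means activation above that plate's cutoff, the mean activation of tested compounds plus 3 SD, cut at about 6.6% in these data, passing the limit was not always enough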;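 further: 100% uses oxytocin at 75 nM as the full agonist control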
Target sequence (P30559 whole entry, looked up): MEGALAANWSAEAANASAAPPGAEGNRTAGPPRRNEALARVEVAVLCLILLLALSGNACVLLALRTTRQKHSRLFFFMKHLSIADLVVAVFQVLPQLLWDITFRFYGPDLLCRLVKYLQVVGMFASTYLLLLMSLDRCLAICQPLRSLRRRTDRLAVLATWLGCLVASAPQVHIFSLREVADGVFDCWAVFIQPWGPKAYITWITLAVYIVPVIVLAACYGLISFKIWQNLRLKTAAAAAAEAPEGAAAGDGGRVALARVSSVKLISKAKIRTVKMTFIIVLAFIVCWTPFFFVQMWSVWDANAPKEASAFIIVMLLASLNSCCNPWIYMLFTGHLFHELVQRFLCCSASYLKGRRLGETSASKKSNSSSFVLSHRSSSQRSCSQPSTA
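Dosing: Single dose, 3.0 µM nominal final compound concentration | Material: Human OTR in CHO cells | Technique: Kinetic Fluo-8 calcium fluorescence | Benchmarks: EC15 oxytocin alone as 0%, 75 nM oxytocin as 100% | Probe or stimulus: Oxytocin at about EC15, sub-maximal agonist stimulus | Incubation: Compound 6 min at room temperature before oxytocin, 100 s read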
TRPN1 ag: activates the zebrafish TRPN1 channel; HEK293 zebrafish TRPN1-YFP, Fluo-8 calcium fluorescence; 100% = response to 87 µM carbachol; AID 1424; activation, % at 3 µM; hit rate 0.18% among 220,000;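 active means activation above its plate's cutoff, the mean activation of test wells on that plate plus 3 SD, cut at about 19% in these data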;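 further: 0% = DMSO alone and 100% = 87 µM carbachol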
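Material: zebrafish TRPN1-YFP in HEK293 cells; Doses: single test compound dose, 3 µM nominal, 0.3% DMSO; Timing: dye loading 1 h at 37 °C, then 30 min room temperature; Technique: intracellular calcium fluorescence with Fluo-8; Benchmarks: high carbachol 87 µM, low DMSO alone.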
TRPML3 agonist: activates the human TRPML3 channel; hit rate 0.29% among 220,000; HEK293 TRPML3-YFP, Fluo-8 calcium fluorescence; 100% = the carbachol control signal; activation, % at 3 µM;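 active means activation above its plate's cutoff, the mean activation of the plate's test wells plus 3 SD, cut at about 12% in these data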;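 further: 0% = DMSO only wells and 100% = carbachol wells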
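Test system: TRPML3-YFP stable HEK293 cells. Doses: single point at 3 µM. Incubation: dye loading 1 h 37 °C then 30 min ambient, 125 s read. Signal: Fluo-8 calcium dye fluorescence, ex 470-495, em 515-575 nm. Measure: percent activation from peak-to-basal fluorescence ratio, scaled between DMSO and carbachol.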
V1R ag counter: counter-screen for oxytocin receptor agonists: human V1a receptor agonists; CHO-V1R cells, Fluo-8 calcium fluorescence, agonist mode; 0% DMSO, 100% 3 nM vasopressin; activation, % at 3 µM; AID 2797; P37288; hit rate 0.25% among 320,000;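 active means activation above the mean activation of all tested compounds plus 3 SD, per screening run, cut at about 20% in these data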;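 further: signal is peak over basal fluorescence ratio across a 100 second FLIPR read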
OXTR agonist: activates the human oxytocin receptor; P30559; CHO-OTR cells, Fluo-8 calcium fluorescence; normalized: DMSO 0%, oxytocin 100%; activation, % at 3 µM; hit rate 0.32% among 320,000;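 active means activation above the mean of all tested compounds plus 3 SD, cutoff set per screening run, cut at about 20% in these data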;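 further: peak over basal fluorescence ratio from a 100 s FLIPR kinetic read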
TRPN1 counter: zebrafish TRPN1 agonism as TRPML3 agonist counter-screen | activation, % at 3 µM | hit rate 10% among 310 | HEK293 zebrafish TRPN1-YFP, Fluo-8 calcium fluorescence; scaled: carbachol wells 100%, DMSO wells 0% | shares compounds with TRPML3 agonist;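 active means mean activation over replicates above a set limit taken from the earlier TRPN1 channel primary screen, cut at about 19% in these data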;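 further: 100% = carbachol and 0% = 0.3% DMSO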
TRPML3 ag conf: human TRPML3 agonism, confirmation; shares compounds with TRPML3 agonist; HEK293 TRPML3-YFP, Fluo-8 calcium fluorescence; 100% set by carbachol, 0% by DMSO; activation, % at 3 µM; hit rate 80% among 310; AID 1526;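 active means activation above a set limit derived from the earlier primary screen, cut at about 12% in these data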
An asterisk follows results filed as active; nt = no result given.

SMILES	OXTR potentiate	TRPN1 ag	TRPML3 agonist	V1R ag counter	OXTR agonist	TRPN1 counter	TRPML3 ag conf
COc1ccc2cc([C@H](C)C(=O)N(C)Cc3ccccc3N3CCCC3)ccc2c1	-13	nt	nt	1	-2	nt	nt
Cc1ccc(C2CC(c3ccc(NS(C)(=O)=O)cc3)=NN2C(=O)c2ccco2)cc1 (stereo unspecified)	-4	0	0	1	-2	nt	nt
CCOC(=O)c1c(C)[nH]c(C(=O)N2CCc3cc(OC)c(OC)cc3C2)c1C	-7	nt	nt	1	0	nt	nt
O=C(Nc1ccc(CN2CCOCC2)cc1)c1ccc(Cl)cc1	-1	nt	nt	3	2	nt	nt
O=C(CSc1ccc(F)cc1)Nc1cccc(S(=O)(=O)N2CCOCC2)c1	-3	nt	nt	5	3	nt	nt
CN1/C(=C/c2cccc[n+]2CCO)Sc2ccccc21	-14	nt	nt	0	0	nt	nt
CC(C)(C)C(=O)c1sc2nc(-c3cccs3)cc(C(F)(F)F)c2c1N	-5	1	1	4	3	nt	nt
COc1ccccc1CNC(=O)CS(=O)(=O)Cc1ccccc1	3	nt	nt	-1	0	nt	nt
O=C(CCC(=O)N1CCN(S(=O)(=O)c2ccc3ccccc3c2)CC1)NCC(F)(F)F	-7	nt	nt	0	0	nt	nt
O=C(CS(=O)(=O)c1cn(Cc2ccc(F)cc2)c2ccccc12)N1CCCCC1	-10	-1	0	0	0	nt	nt
CN(C)CCN(C(=O)C1CCN(S(=O)(=O)c2cccs2)CC1)c1nc2ccccc2s1	-10	nt	nt	1	1	nt	nt
Cc1ccc(C2=NN(S(=O)(=O)c3ccccc3)C(c3ccco3)C2)cc1 (stereo unspecified)	1	nt	nt	1	0	nt	nt
O=C(CNCc1ccc(Cl)cc1)Nc1ccc(C(=O)N2CCCCC2)cc1	-2	nt	nt	5	5	nt	nt
Cc1onc(-c2ccc(Cl)cc2)c1-c1ccnn1S(=O)(=O)c1cccc(C(F)(F)F)c1	-12	1	33*	1	1	0	51*
CCCCN1C(=O)/C(=C/C=C2\Oc3ccccc3N2CC)SC1=S	nt	9	3	nt	nt	nt	nt
CN(c1ccc(OCc2nnc(-c3ccccc3)o2)cc1)S(=O)(=O)c1ccccc1	-16	1	40*	6	4	2	37*
C[N+](C)(C)C/C=C1/COCO1	-4	8	52*	0	2	14	40*
O=S(=O)(NC1CCCCC1N1CCOCC1)c1ccc(Cl)cc1 (stereo unspecified)	-1	0	129*	1	0	5	151*
C=CCOc1ccc2c(c1)c(S(=O)(=O)c1ccc(C)cc1)cn2COC	2	1	127*	1	1	0	139*
O=C(NNC(=S)NC(=O)c1ccccc1)c1ccc([N+](=O)[O-])cc1	-22	nt	nt	33*	34*	nt	nt
O=C(C1Cc2ccccc2CN1S(=O)(=O)c1ccc(F)cc1)N1CCCCCC1 (stereo unspecified)	1	0	40*	-2	-1	0	41*
CCN(CC(=O)Nc1c(F)cccc1F)C(=O)c1ccc2ccccc2n1	4	nt	nt	0	0	nt	nt
O=C(NCc1ccco1)c1ccccc1NS(=O)(=O)c1ccc(Cl)s1	-9	2	3	8	12	nt	nt
O=C(c1ccccc1)c1ccc(O)cc1O	-7	18	18*	30*	24*	11	8
CN(C1CCCCC1)S(=O)(=O)c1cccc(C(=O)OCC(=O)NC2CCCc3ccccc32)c1 (stereo unspecified)	-10	4	70*	-1	-1	4	61*
SMILES	OXTR potentiate	TRPN1 ag	TRPML3 agonist	V1R ag counter	OXTR agonist	TRPN1 counter	TRPML3 ag conf
CCc1cc2c(-c3ccccc3)cc(=O)oc2c(CN2CCOCC2)c1O	-7	0	1	0	0	nt	nt
CN(c1ccccc1)S(=O)(=O)c1cccc(Cl)c1Cl	-3	-2	53*	-1	0	-4	40*
COc1ccccc1NS(=O)(=O)c1cc(C(=O)NCCC(C)C)ccc1F	-6	9	17*	1	0	22*	35*
Cc1ccc(NC(=O)CCCn2nc(C)c3c(C)n(-c4ccccc4)nc3c2=O)c(Cl)c1	-16	nt	nt	-1	-1	nt	nt
Cc1ccc(NC(=O)COC(=O)CCc2ccccc2)cc1S(=O)(=O)N1CCOCC1	-5	nt	nt	3	6	nt	nt
Cc1ccccc1CN1CCN(CC2CC2)CC1CCO (stereo unspecified)	-2	nt	nt	0	0	nt	nt
S=C(NCc1ccc(Cl)cc1)Nc1ccccc1	-14	0	0	7	2	nt	nt
CN(C)c1ncc(S(=O)(=O)c2ccccc2)c(-c2ccc(Cl)cc2Cl)n1	-5	0	58*	0	-3	-1	82*
Cc1cc(N2C(=O)C3C4c5ccccc5C(c5ccccc54)C3C2=O)no1 (stereo unspecified)	-6	-3	13*	0	-2	-1	9
COCCN(C(=O)c1oc2ccccc2c1COC)c1c(N)n(CC(C)C)c(=O)[nH]c1=O	-4	nt	nt	-1	-1	nt	nt
O=C(N1CCCCCC1)N1CCN(S(=O)(=O)c2ccccc2)CC1	5	0	0	0	1	nt	nt
CCN(c1ccccc1)S(=O)(=O)c1ccc2c(c1)N(C(C)=O)CCS2	-10	nt	nt	0	-1	nt	nt
Cc1cccc(CNS(=O)(=O)c2csc(C(N)=O)c2)c1	-9	nt	nt	1	0	nt	nt
COc1ccc(N(C)S(=O)(=O)c2ccc(C)cc2)c([N+](=O)[O-])c1	-4	-2	35*	0	-1	-1	42*
CCN(CC)c1ccc(/C=C(/C#N)C(=O)NC(C)C)o1	-5	10	7	8	12	nt	nt
CC(C)[C@H](NS(=O)(=O)c1ccc2c(c1)OCCO2)C(=O)OCC(=O)Nc1cccc(Cl)c1Cl	-10	0	20*	5	0	1	33*
CN(C)c1ccc(/C=N\NC(=S)SCN2C(=O)C3CCC(C)(C2=O)C3(C)C)cc1 (stereo unspecified)	-7	0	16*	0	0	0	0
COc1cc(C(=O)NNC(=S)NC(=O)c2ccc(Cl)cc2)cc(OC)c1OC	-13	6	13*	34*	37*	44*	36*
CC(C)=C1C2CCC1C(C(=O)NCc1ccccc1)C2C(=O)O (stereo unspecified)	-12	1	18*	-1	0	0	4
CC(=O)Nc1ccccc1OCC(=O)c1cc(C)n(Cc2cccs2)c1C	-27	16	28*	13	12	27*	34*
Cc1cc(NC(=O)CN2C(=O)NC(C)(c3ccc(Cl)cc3Cl)C2=O)no1 (stereo unspecified)	-8	nt	nt	1	2	nt	nt
CCCN(CCC)S(=O)(=O)c1ccc(C(=O)N2CCCc3ccccc32)cc1	-7	6	133*	0	-1	6	104*
